In brackets after ≈: the same amount, converted by molar mass.
tested on: Radical scavenging activity; experiment: Antioxidant activity assessed as DPPH free radical scavenging activity at 40 ug/mL after 20 min by UV-Vis spectrophotometric analysis; type: functional; settings: not given
Procedure, shortened: (§1)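 DPPH radical scavenging: samples were held at room temperature for 20 min in the dark, and absorbance was read at 517 nm. The control contained DMSO without compound, and methanol was used for baseline correction. Scavenging percentage was calculated from the absorbances.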

SMILES	Activity
COc1ccc(C2CC(c3ccc(Cl)cc3)=Cc3n[nH]c(O)c32)cc1 (stereo not drawn)	43.2%
COc1ccc(C2CC(c3ccc(C)cc3)=Cc3n[nH]c(O)c32)cc1OC (stereo not drawn)	62.6%
Cc1ccc(C2=Cc3n[nH]c(O)c3C(c3ccc(C)cc3)C2)cc1 (stereo not drawn)	18.2%

tested on: Radical scavenging activity; experiment: Antioxidant activity assessed as DPPH free radical scavenging activity at 400 ug/mL after 20 min by UV-Vis spectrophotometric analysis; type: functional; settings: not given; procedure, shortened: as §1

SMILES	Activity
COc1ccc(C2CC(c3ccc(Cl)cc3)=Cc3n[nH]c(O)c32)cc1 (stereo not drawn)	89.8%
COc1ccc(C2CC(c3ccc(C)cc3)=Cc3n[nH]c(O)c32)cc1OC (stereo not drawn)	91.7%
Cc1ccc(C2=Cc3n[nH]c(O)c3C(c3ccc(C)cc3)C2)cc1 (stereo not drawn)	84.8%

tested on: Radical scavenging activity; experiment: Antioxidant activity assessed as DPPH free radical scavenging activity at 500 ug/mL after 20 min by UV-Vis spectrophotometric analysis; type: functional; settings: not given; procedure, shortened: as §1

SMILES	Activity
COc1ccc(C2CC(c3ccc(Cl)cc3)=Cc3n[nH]c(O)c32)cc1 (stereo not drawn)	90%
COc1ccc(C2CC(c3ccc(C)cc3)=Cc3n[nH]c(O)c32)cc1OC (stereo not drawn)	91%
Cc1ccc(C2=Cc3n[nH]c(O)c3C(c3ccc(C)cc3)C2)cc1 (stereo not drawn)	85.2%

tested on: Dickeya chrysanthemi; experiment: Antibacterial activity against Erwinia chrysanthemi ITCC B-40 assessed as as growth inhibition at 100 ug/disk after 24 hr by disk diffusion method; type: functional; settings: ITCC B-40, 24 h, read-out: DIZ
Procedure, shortened: (§2)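 Disk diffusion on nutrient agar. Strains kept on NA slants at 37 °C and subcultured in nutrient broth before testing. A log-phase culture was spread on solidified medium, and sterile disks were loaded with compound from DMSO stock. DMSO served as control, with commercial antibiotics for reference. Plates ran 24 h at 37 °C, and inhibition zones (mm) were read in quadruplicate.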

SMILES	zone of inhibition at 100 µg/disc
COc1ccc(C2CC(c3ccc(Cl)cc3)=Cc3n[nH]c(O)c32)cc1 (stereo not drawn)	0 mm
COc1ccc(C2CC(c3ccc(C)cc3)=Cc3n[nH]c(O)c32)cc1OC (stereo not drawn)	0 mm
Cc1ccc(C2=Cc3n[nH]c(O)c3C(c3ccc(C)cc3)C2)cc1 (stereo not drawn)	0 mm

tested on: Radical scavenging activity; experiment: Antioxidant activity assessed as DPPH free radical scavenging activity at 100 ug/mL after 20 min by UV-Vis spectrophotometric analysis; type: functional; settings: not given; procedure, shortened: as §1

SMILES	Activity
COc1ccc(C2CC(c3ccc(Cl)cc3)=Cc3n[nH]c(O)c32)cc1 (stereo not drawn)	89.9%
COc1ccc(C2CC(c3ccc(C)cc3)=Cc3n[nH]c(O)c32)cc1OC (stereo not drawn)	81.8%
Cc1ccc(C2=Cc3n[nH]c(O)c3C(c3ccc(C)cc3)C2)cc1 (stereo not drawn)	40.3%

tested on: Radical scavenging activity; experiment: Antioxidant activity assessed as DPPH free radical scavenging activity at 60 ug/mL after 20 min by UV-Vis spectrophotometric analysis; type: functional; settings: not given; procedure, shortened: as §1

SMILES	Activity
COc1ccc(C2CC(c3ccc(Cl)cc3)=Cc3n[nH]c(O)c32)cc1 (stereo not drawn)	68.7%
COc1ccc(C2CC(c3ccc(C)cc3)=Cc3n[nH]c(O)c32)cc1OC (stereo not drawn)	78.5%
Cc1ccc(C2=Cc3n[nH]c(O)c3C(c3ccc(C)cc3)C2)cc1 (stereo not drawn)	31.5%

tested on: Radical scavenging activity; experiment: Antioxidant activity assessed as DPPH free radical scavenging activity at 20 ug/mL after 20 min by UV-Vis spectrophotometric analysis; type: functional; settings: not given; procedure, shortened: as §1

SMILES	Activity
COc1ccc(C2CC(c3ccc(Cl)cc3)=Cc3n[nH]c(O)c32)cc1 (stereo not drawn)	21.7%
COc1ccc(C2CC(c3ccc(C)cc3)=Cc3n[nH]c(O)c32)cc1OC (stereo not drawn)	25.9%
Cc1ccc(C2=Cc3n[nH]c(O)c3C(c3ccc(C)cc3)C2)cc1 (stereo not drawn)	4.4%

tested on: Bacillus thuringiensis; experiment: Antibacterial activity against Bacillus thuringiensis MTCC 6941 assessed as growth inhibition at 100 ug/disk after 24 hr by disk diffusion method; type: functional; settings: MTCC 6941, 24 h, read-out: DIZ; procedure, shortened: as §2

SMILES	zone of inhibition at 100 µg/disc
COc1ccc(C2CC(c3ccc(Cl)cc3)=Cc3n[nH]c(O)c32)cc1 (stereo not drawn)	0 mm
COc1ccc(C2CC(c3ccc(C)cc3)=Cc3n[nH]c(O)c32)cc1OC (stereo not drawn)	0 mm
Cc1ccc(C2=Cc3n[nH]c(O)c3C(c3ccc(C)cc3)C2)cc1 (stereo not drawn)	0 mm

tested on: Pseudomonas aeruginosa; experiment: Antibacterial activity against Pseudomonas aeruginosa MTCC 2581 assessed as growth inhibition at 100 ug/disk after 24 hr by disk diffusion method; type: functional; settings: MTCC 2581, 24 h, read-out: DIZ; procedure, shortened: as §2

SMILES	zone of inhibition at 100 µg/disc
COc1ccc(C2CC(c3ccc(Cl)cc3)=Cc3n[nH]c(O)c32)cc1 (stereo not drawn)	0 mm
COc1ccc(C2CC(c3ccc(C)cc3)=Cc3n[nH]c(O)c32)cc1OC (stereo not drawn)	0 mm
Cc1ccc(C2=Cc3n[nH]c(O)c3C(c3ccc(C)cc3)C2)cc1 (stereo not drawn)	10 mm

tested on: Radical scavenging activity; experiment: Antioxidant activity assessed as DPPH free radical scavenging activity at 300 ug/mL after 20 min by UV-Vis spectrophotometric analysis; type: functional; settings: not given; procedure, shortened: as §1

SMILES	Activity
COc1ccc(C2CC(c3ccc(Cl)cc3)=Cc3n[nH]c(O)c32)cc1 (stereo not drawn)	89.7%
COc1ccc(C2CC(c3ccc(C)cc3)=Cc3n[nH]c(O)c32)cc1OC (stereo not drawn)	91.6%
Cc1ccc(C2=Cc3n[nH]c(O)c3C(c3ccc(C)cc3)C2)cc1 (stereo not drawn)	80.5%

tested on: Radical scavenging activity; experiment: Antioxidant activity assessed as DPPH free radical scavenging activity at 200 ug/mL after 20 min by UV-Vis spectrophotometric analysis; type: functional; settings: not given; procedure, shortened: as §1

SMILES	Activity
COc1ccc(C2CC(c3ccc(Cl)cc3)=Cc3n[nH]c(O)c32)cc1 (stereo not drawn)	91.2%
COc1ccc(C2CC(c3ccc(C)cc3)=Cc3n[nH]c(O)c32)cc1OC (stereo not drawn)	91.4%
Cc1ccc(C2=Cc3n[nH]c(O)c3C(c3ccc(C)cc3)C2)cc1 (stereo not drawn)	68.1%

tested on: Klebsiella pneumoniae; experiment: Antibacterial activity against Klebsiella pneumoniae MTCC 7028 assessed as growth inhibition at 100 ug/disk after 24 hr by disk diffusion method; type: functional; settings: MTCC 7028, 24 h, read-out: DIZ; procedure, shortened: as §2

SMILES	zone of inhibition at 100 µg/disc
COc1ccc(C2CC(c3ccc(Cl)cc3)=Cc3n[nH]c(O)c32)cc1 (stereo not drawn)	0 mm
COc1ccc(C2CC(c3ccc(C)cc3)=Cc3n[nH]c(O)c32)cc1OC (stereo not drawn)	0 mm
Cc1ccc(C2=Cc3n[nH]c(O)c3C(c3ccc(C)cc3)C2)cc1 (stereo not drawn)	0 mm

tested on: Radical scavenging activity; experiment: Antioxidant activity assessed as DPPH free radical scavenging activity after 20 min by UV-Vis spectrophotometric analysis; type: functional; design: concentration or dose not given beside the values; settings: not given; procedure, shortened: as §1

SMILES	Activity	IC50
COc1ccc(C2CC(c3ccc(Cl)cc3)=Cc3n[nH]c(O)c32)cc1 (stereo not drawn)	43.2%	42.34 µg/mL (≈ 120 µM)
COc1ccc(C2CC(c3ccc(C)cc3)=Cc3n[nH]c(O)c32)cc1OC (stereo not drawn)	62.6%	33.12 µg/mL (≈ 91.4 µM)
Cc1ccc(C2=Cc3n[nH]c(O)c3C(c3ccc(C)cc3)C2)cc1 (stereo not drawn)	18.1%	123.54 µg/mL (≈ 390 µM)

tested on: Radical scavenging activity; experiment: Antioxidant activity assessed as DPPH free radical scavenging activity at 10 ug/mL after 20 min by UV-Vis spectrophotometric analysis; type: functional; settings: not given; procedure, shortened: as §1

SMILES	Activity
COc1ccc(C2CC(c3ccc(Cl)cc3)=Cc3n[nH]c(O)c32)cc1 (stereo not drawn)	13.9%
COc1ccc(C2CC(c3ccc(C)cc3)=Cc3n[nH]c(O)c32)cc1OC (stereo not drawn)	15%
Cc1ccc(C2=Cc3n[nH]c(O)c3C(c3ccc(C)cc3)C2)cc1 (stereo not drawn)	3.4%

tested on: Athelia rolfsii; experiment: Antifungal activity against Athelia rolfsii ITCC 6181 by food poisoning method; type: functional; settings: Agroathelia rolfsii
Procedure, shortened: (§3)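 Poisoned food technique on PDA at several concentrations. A 5 mm mycelial plug from the growing edge of a 2-week-old colony was placed inoculum-side down at the plate centre. Plates incubated at 27 °C until control growth was nearly complete. Colony diameter measured, percent inhibition calculated against control, LC50 derived. Four replicates per treatment.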

SMILES	LC50
COc1ccc(C2CC(c3ccc(Cl)cc3)=Cc3n[nH]c(O)c32)cc1 (stereo not drawn)	941 µg/mL (≈ 2670 µM)
COc1ccc(C2CC(c3ccc(C)cc3)=Cc3n[nH]c(O)c32)cc1OC (stereo not drawn)	939 µg/mL (≈ 2590 µM)
Cc1ccc(C2=Cc3n[nH]c(O)c3C(c3ccc(C)cc3)C2)cc1 (stereo not drawn)	876 µg/mL (≈ 2770 µM)

tested on: Bacillus pumilus; experiment: Antibacterial activity against Bacillus pumilus MTCC 2466 assessed as growth inhibition at 100 ug/disk after 24 hr by disk diffusion method; type: functional; settings: MTCC 2466, 24 h, read-out: DIZ; procedure, shortened: as §2

SMILES	zone of inhibition at 100 µg/disc
COc1ccc(C2CC(c3ccc(Cl)cc3)=Cc3n[nH]c(O)c32)cc1 (stereo not drawn)	0 mm
COc1ccc(C2CC(c3ccc(C)cc3)=Cc3n[nH]c(O)c32)cc1OC (stereo not drawn)	0 mm
Cc1ccc(C2=Cc3n[nH]c(O)c3C(c3ccc(C)cc3)C2)cc1 (stereo not drawn)	0 mm

tested on: Xanthomonas oryzae; experiment: Antibacterial activity against Xanthomonas oryzae ITCC B-47 assessed as as growth inhibition at 100 ug/disk after 24 hr by disk diffusion method; type: functional; settings: ITCC B-47, 24 h, read-out: DIZ

SMILES	zone of inhibition at 100 µg/disc
COc1ccc(C2CC(c3ccc(Cl)cc3)=Cc3n[nH]c(O)c32)cc1 (stereo not drawn)	0 mm
COc1ccc(C2CC(c3ccc(C)cc3)=Cc3n[nH]c(O)c32)cc1OC (stereo not drawn)	0 mm
Cc1ccc(C2=Cc3n[nH]c(O)c3C(c3ccc(C)cc3)C2)cc1 (stereo not drawn)	0 mm

tested on: Radical scavenging activity; experiment: Antioxidant activity assessed as DPPH free radical scavenging activity at 80 ug/mL after 20 min by UV-Vis spectrophotometric analysis; type: functional; settings: not given; procedure, shortened: as §1

SMILES	Activity
COc1ccc(C2CC(c3ccc(Cl)cc3)=Cc3n[nH]c(O)c32)cc1 (stereo not drawn)	86.4%
COc1ccc(C2CC(c3ccc(C)cc3)=Cc3n[nH]c(O)c32)cc1OC (stereo not drawn)	80.3%
Cc1ccc(C2=Cc3n[nH]c(O)c3C(c3ccc(C)cc3)C2)cc1 (stereo not drawn)	34.9%

tested on: Rhizoctonia solani; experiment: Antifungal activity against Rhizoctonia solani ITCC 5563 by food poisoning method; type: functional; settings: not given; procedure, shortened: as §3

SMILES	LC50
COc1ccc(C2CC(c3ccc(Cl)cc3)=Cc3n[nH]c(O)c32)cc1 (stereo not drawn)	587 µg/mL (≈ 1660 µM)
COc1ccc(C2CC(c3ccc(C)cc3)=Cc3n[nH]c(O)c32)cc1OC (stereo not drawn)	861 µg/mL (≈ 2380 µM)
Cc1ccc(C2=Cc3n[nH]c(O)c3C(c3ccc(C)cc3)C2)cc1 (stereo not drawn)	814 µg/mL (≈ 2570 µM)

tested on: Staphylococcus aureus; experiment: Antibacterial activity against Staphylococcus aureus MTCC 3160 assessed as growth inhibition at 100 ug/disk after 24 hr by disk diffusion method; type: functional; settings: MTCC 3160, 24 h, read-out: DIZ; procedure, shortened: as §2

SMILES	zone of inhibition at 100 µg/disc
COc1ccc(C2CC(c3ccc(Cl)cc3)=Cc3n[nH]c(O)c32)cc1 (stereo not drawn)	0 mm
COc1ccc(C2CC(c3ccc(C)cc3)=Cc3n[nH]c(O)c32)cc1OC (stereo not drawn)	0 mm
Cc1ccc(C2=Cc3n[nH]c(O)c3C(c3ccc(C)cc3)C2)cc1 (stereo not drawn)	5 mm

— ChEMBL document CHEMBL3045565, “Microwave synthesis, characterization and bio-efficacy evaluation of novel chalcone based 6-carbethoxy-2-cyclohexen-1-one and 2H-indazol-3-ol derivatives” (Eur J Med Chem, 2013)
